Measurements gathered from unrelated publications.
Lines come from different studies, so protocols differ.
Target: Serine/threonine-protein kinase ULK1 (ULK1, Homo sapiens, UniProt O75385)
Residues used in one study (O75385 1-1050): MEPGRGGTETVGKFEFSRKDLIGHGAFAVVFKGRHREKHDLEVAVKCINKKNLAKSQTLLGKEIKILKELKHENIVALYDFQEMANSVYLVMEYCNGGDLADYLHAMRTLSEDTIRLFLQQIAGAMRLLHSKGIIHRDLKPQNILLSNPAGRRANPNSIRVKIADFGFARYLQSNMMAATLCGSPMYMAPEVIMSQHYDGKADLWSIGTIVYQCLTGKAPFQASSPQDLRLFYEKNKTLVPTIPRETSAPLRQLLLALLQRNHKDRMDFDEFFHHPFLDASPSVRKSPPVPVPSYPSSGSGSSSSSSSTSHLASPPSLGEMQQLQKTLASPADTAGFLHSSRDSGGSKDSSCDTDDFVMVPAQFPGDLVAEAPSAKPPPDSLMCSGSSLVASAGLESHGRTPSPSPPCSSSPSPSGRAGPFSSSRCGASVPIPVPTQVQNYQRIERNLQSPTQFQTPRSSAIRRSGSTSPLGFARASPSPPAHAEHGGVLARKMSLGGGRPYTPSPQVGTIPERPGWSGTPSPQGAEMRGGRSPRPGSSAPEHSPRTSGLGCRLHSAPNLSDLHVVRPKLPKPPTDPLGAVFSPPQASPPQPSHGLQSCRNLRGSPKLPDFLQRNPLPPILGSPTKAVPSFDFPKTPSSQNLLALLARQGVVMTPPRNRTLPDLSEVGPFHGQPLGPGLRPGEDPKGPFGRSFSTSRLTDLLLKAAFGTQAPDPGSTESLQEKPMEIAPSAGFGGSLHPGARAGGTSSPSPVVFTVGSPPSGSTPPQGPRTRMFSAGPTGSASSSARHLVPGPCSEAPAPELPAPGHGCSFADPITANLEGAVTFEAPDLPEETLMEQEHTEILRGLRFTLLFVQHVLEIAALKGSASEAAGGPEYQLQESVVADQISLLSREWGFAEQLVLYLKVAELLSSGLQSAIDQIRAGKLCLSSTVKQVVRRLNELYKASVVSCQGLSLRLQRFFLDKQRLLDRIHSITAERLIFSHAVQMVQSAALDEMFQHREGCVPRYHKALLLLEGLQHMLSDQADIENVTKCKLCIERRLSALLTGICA

Structure (SMILES)	observed	technique	tested at	remaining binding
CN(C(=O)c1ccccc1)c1cc(N(C)c2ccc3c(c2)CCc2ccc(C(=O)NCCN4CCOCC4)cc2C3=O)ccc1F	cell-free assay	competition with immobilised ligand	1 µM	100%
CCN1CCN(Cc2ccc(C(=O)Nc3ccc(C)c(Oc4ccc5c(c4)CC(=O)N5)c3)cc2C(F)(F)F)CC1	binding	competition with immobilised ligand	1 µM	100%
COc1cnc(Nc2cccc(S(N)(=O)=O)c2)nc1N1CCN(c2ccccc2)C(=O)C1	binding	competition with immobilised ligand	1 µM	67%
Cc1cnn2ncc(-c3ccnc(N(C)C)n3)c2c1	binding		1 µM	100%
COc1ncc2cc3ccccc3nc2c1C#N	cell-free assay	competition with immobilised ligand	5 µM	93%
O=C1CCc2cc(Nc3cc(OC4CCOCC4)c([N+](=O)[O-])cc3Cl)ccc2N1	cell-free assay	competition with immobilised ligand	1 µM	87%
CN(C)c1ncc(F)c(-c2cnn3ncccc23)n1	binding		1 µM	80%
CC1=C(C#N)C(c2ccc3c(c2)c(NC(=O)c2ccccc2C)nn3C)C(C#N)=C(C)N1	cell-free assay	competition with immobilised ligand	1 µM	86%
O=C(c1ccc(Nc2ncc(Cl)c(-c3ccc(Cl)s3)n2)cc1)N1CCC(N2CCCC2)CC1	binding	competition with immobilised ligand	1 µM	1.8%
CS(=O)(=O)N1CCCC(NC(=O)[C@H](CCC2CCCCC2)NC(=O)c2ccc(CNC(=O)c3cnc4ccccn34)cc2)C1 (some centres unmarked)	cell-free assay	competition with immobilised ligand	0.1 µM	83%
CN(CCCC(F)(F)F)c1nccc(-c2cnn3ncccc23)n1	binding		1 µM	79%
O=C(NCCCN1CCOCC1)c1ccc(Nc2nccc(-c3cc4ccccc4s3)n2)cc1	binding	competition with immobilised ligand	1 µM	52%
O=C(NCC1CCOCC1)c1n[nH]cc1NC(=O)c1c(F)cccc1F	binding	competition with immobilised ligand	1 µM	86%
COc1ccc2c(O[C@@H]3C[C@H]4C(=O)N[C@]5(C(=O)O)CC5/C=C\CCCCC[C@H](NC(=O)OC5CCCC5)C(=O)N4C3)cc(-c3csc(NC(=O)C(C)C)n3)nc2c1C (some centres unmarked)	cell-free assay	competition with immobilised ligand	1 µM	93%
CC1CCCN1c1nccc(-c2cnn3ncccc23)n1 (centres unmarked)	binding		1 µM	97%
Nc1ncc2c(n1)-c1c([nH]c3ccc(C#CC4CC4)cc13)CCCC2	binding	competition with immobilised ligand	1 µM	92%
F[C@@H]1CCN(c2nccc(-c3cnn4ncccc34)n2)C1	binding		1 µM	89%
O=C(NCCCN1CCOCC1)c1ccc(Nc2ncc(Cl)c(-c3ccc(Cl)s3)n2)cc1	binding	competition with immobilised ligand	1 µM	3.5%
N[C@H]1CCN(c2nccc(-c3cnn4ncccc34)n2)C1	binding		1 µM	100%
CNCc1ccccc1-c1csc([C@H](C)Nc2nc(C)nc3cc(OC)c(OC)cc23)c1	cell-free assay	competition with immobilised ligand	1 µM	91%
